Calls of active or inactive are those of the source. No cut-off for these calls is given here. Where a SMILES comes first, the peptide text is derived from it. The star is where a group is joined. Cbz = O=C(OCc1ccccc1)*
biological target: T1, Mitogen-activated protein kinase 14 (Homo sapiens, UniProt Q16539); test: Inhibition of recombinant human p38alpha expressed in Escherichia coli assessed as residual activity at 10 uM (reference value: 100 +/- 0.1%); conditions: not given
Method in brief: (§1)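 Single-point kinase screen at 10 μM, in duplicate; ALK5 as human GST-fusion from baculovirus/Sf9, p38α as untagged human protein from E. coli; residual activity relative to DMSO vehicle, mean ± SD of two independent experiments.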

T1 sequence (Q16539 whole entry, the tested form may be a part): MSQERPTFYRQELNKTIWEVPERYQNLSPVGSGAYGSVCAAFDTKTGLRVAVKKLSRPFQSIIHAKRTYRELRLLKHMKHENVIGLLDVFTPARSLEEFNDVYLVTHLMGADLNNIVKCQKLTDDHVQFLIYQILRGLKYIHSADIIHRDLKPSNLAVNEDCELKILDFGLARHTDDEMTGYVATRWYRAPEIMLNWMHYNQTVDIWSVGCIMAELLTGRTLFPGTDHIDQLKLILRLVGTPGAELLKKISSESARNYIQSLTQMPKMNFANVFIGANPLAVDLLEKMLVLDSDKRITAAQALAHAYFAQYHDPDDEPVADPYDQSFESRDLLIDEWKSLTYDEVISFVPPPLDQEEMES

Activity [%]	SMILES
14	Cc1cccc(-c2nn(CC(=O)Nc3cccc(F)c3)cc2-c2ccnc(-c3ccccc3)c2)n1
4	Cc1cccc(-c2nn(CC(=S)Nc3ccccc3F)cc2-c2ccnc(-c3ccccc3)c2)n1
4	Cc1cccc(-c2nn(CC(=O)Nc3cccc(F)c3)cc2-c2ccnc3ccccc23)n1
3	Cc1cccc(-c2nn(CC(=S)Nc3ccccc3)cc2-c2ccnc3ccccc23)n1
31	Cc1cccc(-c2c(-c3ccnc4ccccc34)cnn2CC(=O)Nc2cccc(F)c2)n1
4	Cc1cccc(-c2nn(CC(=S)Nc3ccccc3F)cc2-c2ccnc3ccccc23)n1
20	Cc1cccc(-c2nn(CC(=O)Nc3ccccc3F)cc2-c2ccnc(-c3ccccc3)c2)n1
15	Cc1cccc(-c2nn(CC(=S)Nc3cccc(C#N)c3)cc2-c2ccnc(-c3ccccc3)c2)n1
9	Cc1cccc(-c2nn(CC(=S)Nc3cccc(F)c3)cc2-c2ccnc(-c3ccccc3)c2)n1
81	Cc1cccc(-c2c(-c3ccnc(-c4ccccc4)c3)cnn2CC(=O)Nc2cccc(F)c2)n1
4	Cc1cccc(-c2nn3c(c2-c2ccnc4ccc(C(N)=O)cc24)CCC3)n1 [GALUNISERTIB]
24	Cc1cccc(-c2nn(CC(=O)Nc3cccc(C#N)c3)cc2-c2ccnc(-c3ccccc3)c2)n1
6	Cc1cccc(-c2nn(CC(=O)Nc3ccccc3F)cc2-c2ccnc3ccccc23)n1
10	Cc1cccc(-c2nn(CC(=O)Nc3ccccc3)cc2-c2ccnc3ccccc23)n1
10	Cc1cccc(-c2nn(CC(=S)Nc3ccccc3)cc2-c2ccnc(-c3ccccc3)c2)n1
50	Cc1cccc(-c2c(-c3ccnc4ccccc34)cnn2CC(=O)Nc2ccccc2F)n1
66	Cc1cccc(-c2c(-c3ccnc(-c4ccccc4)c3)cnn2CC(=O)Nc2ccccc2)n1
11	Cc1cccc(-c2nn(CC(=O)Nc3ccccc3)cc2-c2ccnc(-c3ccccc3)c2)n1
3	Cc1cccc(-c2nn(CC(=S)Nc3cccc(F)c3)cc2-c2ccnc3ccccc23)n1
96	Cc1cccc(-c2c(-c3ccnc(-c4ccccc4)c3)cnn2CC(=O)Nc2ccccc2F)n1
24	Cc1cccc(-c2c(-c3ccnc4ccccc34)cnn2CC(=O)Nc2ccccc2)n1
135	Cc1cccc(-c2c(-c3ccnc(-c4ccccc4)c3)cnn2CC(=O)Nc2cccc(C#N)c2)n1
51	Cc1cccc(-c2c(-c3ccnc4ccccc34)cnn2CC(=O)Nc2cccc(C#N)c2)n1
6	Cc1cccc(-c2nn(CC(=O)Nc3cccc(C#N)c3)cc2-c2ccnc3ccccc23)n1

biological target: T2, TGF-beta receptor type-1 (Homo sapiens) (UniProt P36897); test: Inhibition of recombinant GST-tagged human ALK5 expressed in baculovirus infected Sf9 insect cells assessed as residual activity at 10 uM; conditions: not given; method in brief: as §1
T2 sequence (whole entry): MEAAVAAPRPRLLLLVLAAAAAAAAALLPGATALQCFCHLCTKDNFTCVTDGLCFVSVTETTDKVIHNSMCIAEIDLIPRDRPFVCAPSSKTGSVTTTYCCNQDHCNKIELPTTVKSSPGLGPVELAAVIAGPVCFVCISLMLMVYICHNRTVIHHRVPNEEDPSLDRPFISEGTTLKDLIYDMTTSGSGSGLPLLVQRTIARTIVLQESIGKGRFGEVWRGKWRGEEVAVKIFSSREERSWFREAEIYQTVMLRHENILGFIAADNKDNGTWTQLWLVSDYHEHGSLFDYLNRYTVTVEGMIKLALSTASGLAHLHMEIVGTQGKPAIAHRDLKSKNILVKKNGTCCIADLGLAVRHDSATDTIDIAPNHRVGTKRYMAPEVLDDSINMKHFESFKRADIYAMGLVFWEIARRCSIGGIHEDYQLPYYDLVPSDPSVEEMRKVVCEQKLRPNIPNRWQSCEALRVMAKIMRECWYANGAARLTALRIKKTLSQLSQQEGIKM

Activity [%]	SMILES
3	Cc1cccc(-c2nn(CC(=O)Nc3cccc(F)c3)cc2-c2ccnc(-c3ccccc3)c2)n1
11	Cc1cccc(-c2nn(CC(=S)Nc3ccccc3F)cc2-c2ccnc(-c3ccccc3)c2)n1
0	Cc1cccc(-c2nn(CC(=O)Nc3cccc(F)c3)cc2-c2ccnc3ccccc23)n1
3	Cc1cccc(-c2nn(CC(=S)Nc3ccccc3)cc2-c2ccnc3ccccc23)n1
39	Cc1cccc(-c2c(-c3ccnc4ccccc34)cnn2CC(=O)Nc2cccc(F)c2)n1
2	Cc1cccc(-c2nn(CC(=S)Nc3ccccc3F)cc2-c2ccnc3ccccc23)n1
20	Cc1cccc(-c2nn(CC(=O)Nc3ccccc3F)cc2-c2ccnc(-c3ccccc3)c2)n1
12	Cc1cccc(-c2nn(CC(=S)Nc3cccc(C#N)c3)cc2-c2ccnc(-c3ccccc3)c2)n1
6	Cc1cccc(-c2nn(CC(=S)Nc3cccc(F)c3)cc2-c2ccnc(-c3ccccc3)c2)n1
93	Cc1cccc(-c2c(-c3ccnc(-c4ccccc4)c3)cnn2CC(=O)Nc2cccc(F)c2)n1
18	Cc1cccc(-c2nn(CC(=O)Nc3cccc(C#N)c3)cc2-c2ccnc(-c3ccccc3)c2)n1
0	Cc1cccc(-c2nn(CC(=O)Nc3ccccc3F)cc2-c2ccnc3ccccc23)n1
2	Cc1cccc(-c2nn(CC(=O)Nc3ccccc3)cc2-c2ccnc3ccccc23)n1
11	Cc1cccc(-c2nn(CC(=S)Nc3ccccc3)cc2-c2ccnc(-c3ccccc3)c2)n1
79	Cc1cccc(-c2c(-c3ccnc4ccccc34)cnn2CC(=O)Nc2ccccc2F)n1
100	Cc1cccc(-c2c(-c3ccnc(-c4ccccc4)c3)cnn2CC(=O)Nc2ccccc2)n1
12	Cc1cccc(-c2nn(CC(=O)Nc3ccccc3)cc2-c2ccnc(-c3ccccc3)c2)n1
2	Cc1cccc(-c2nn(CC(=S)Nc3cccc(F)c3)cc2-c2ccnc3ccccc23)n1
102	Cc1cccc(-c2c(-c3ccnc(-c4ccccc4)c3)cnn2CC(=O)Nc2ccccc2F)n1
71	Cc1cccc(-c2c(-c3ccnc4ccccc34)cnn2CC(=O)Nc2ccccc2)n1
105	Cc1cccc(-c2c(-c3ccnc(-c4ccccc4)c3)cnn2CC(=O)Nc2cccc(C#N)c2)n1
17	Cc1cccc(-c2c(-c3ccnc4ccccc34)cnn2CC(=O)Nc2cccc(C#N)c2)n1
1	Cc1cccc(-c2nn(CC(=O)Nc3cccc(C#N)c3)cc2-c2ccnc3ccccc23)n1

biological target: T1, Mitogen-activated protein kinase 14; test: Inhibition of recombinant human p38alpha expressed in Escherichia coli; conditions: not given
Method in brief: (§2)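 IC50 determination against ALK5 (human GST-fusion, Sf9 baculovirus) and p38α (untagged human, E. coli); values averaged from three independent experiments run in triplicate.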

IC50 [nM]	SMILES
487	Cc1cccc(-c2nn(CC(=S)Nc3ccccc3F)cc2-c2ccnc(-c3ccccc3)c2)n1
74	Cc1cccc(-c2nn(CC(=S)Nc3ccccc3)cc2-c2ccnc3ccccc23)n1
68	Cc1cccc(-c2nn(CC(=S)Nc3ccccc3F)cc2-c2ccnc3ccccc23)n1
1150	Cc1cccc(-c2nn(CC(=S)Nc3cccc(C#N)c3)cc2-c2ccnc(-c3ccccc3)c2)n1
761	Cc1cccc(-c2nn(CC(=S)Nc3cccc(F)c3)cc2-c2ccnc(-c3ccccc3)c2)n1
536	Cc1cccc(-c2nn(CC(=S)Nc3ccccc3)cc2-c2ccnc(-c3ccccc3)c2)n1
63	Cc1cccc(-c2nn(CC(=S)Nc3cccc(F)c3)cc2-c2ccnc3ccccc23)n1

biological target: T3, TGF-beta receptor type-1 (Homo sapiens, UniProt P36897); test: Inhibition of recombinant GST-tagged human ALK5 expressed in baculovirus infected Sf9 insect cells; conditions: not given; method in brief: as §2
T3 sequence (P36897 whole entry): T2 sequence (whole entry)

IC50 [nM]	SMILES
2050	Cc1cccc(-c2nn(CC(=S)Nc3ccccc3F)cc2-c2ccnc(-c3ccccc3)c2)n1
57	Cc1cccc(-c2nn(CC(=S)Nc3ccccc3)cc2-c2ccnc3ccccc23)n1
53	Cc1cccc(-c2nn(CC(=S)Nc3ccccc3F)cc2-c2ccnc3ccccc23)n1
2200	Cc1cccc(-c2nn(CC(=S)Nc3cccc(C#N)c3)cc2-c2ccnc(-c3ccccc3)c2)n1
1560	Cc1cccc(-c2nn(CC(=S)Nc3cccc(F)c3)cc2-c2ccnc(-c3ccccc3)c2)n1
1690	Cc1cccc(-c2nn(CC(=S)Nc3ccccc3)cc2-c2ccnc(-c3ccccc3)c2)n1
43	Cc1cccc(-c2nn(CC(=S)Nc3cccc(F)c3)cc2-c2ccnc3ccccc23)n1

test system: HCT-116; test: Inhibition of TNFalpha-induced HIF1alpha expression in human HCT116 cells at 50 uM by Western blot analysis; format: functional, cell-based; conditions: not given
Method in brief: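 HCT116 exposed to TNF 10 ng/mL for 24 h with graded concentrations; total protein blotted for HIF-1α, Topo-I reprobe as loading control.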

SMILES	inhibition
Cc1cccc(-c2nn3c(c2-c2ccnc4ccc(C(N)=O)cc24)CCC3)n1 [GALUNISERTIB]	Active

test system: HCT-116; test: […] of HIF1alpha expression in human HCT116 cells at 10 uM after 30 mins in presence of 1% O2 by Western blot analysis; format: functional, cell-based; conditions: not given

SMILES	Activity
CC(C)C[C@@H](C=O)NC(=O)[C@H](CC(C)C)NC(=O)[C@H](CC(C)C)NC(=O)OCc1ccccc1 (Cbz-Leu-Leu-Leu-aldehyde)	Active

test system: HCT-116; test: Induction of apoptosis in human HCT116 cells assessed as viable cells at 50 uM after 12 hrs by Annexin-V/PI-staining based flow cytometric analysis (reference value: 95.3%); format: functional; conditions: HCT-116, 12 h, read-out: Activity

SMILES	viability at 50 µM [%]
Cc1cccc(-c2nn3c(c2-c2ccnc4ccc(C(N)=O)cc24)CCC3)n1 [GALUNISERTIB]	85.2

test system: HCT-116; test: Induction of apoptosis in human HCT116 cells assessed as necrotic cells at 50 uM after 12 hrs by Annexin-V/PI-staining based flow cytometric analysis (reference value: 3.5%); format: functional; conditions: not given

SMILES	Activity [%]
Cc1cccc(-c2nn3c(c2-c2ccnc4ccc(C(N)=O)cc24)CCC3)n1 [GALUNISERTIB]	8.5

test system: HCT-116; test: Induction of apoptosis in human HCT116 cells assessed as viable cells at 50 uM preincubated for 12 hrs followed by TNF stimulation and measured after 24 hrs by Annexin-V/PI-staining based flow cytometric analysis (reference value: 92.4%); format: functional; conditions: read-out: Activity

SMILES	viability at 50 µM [%]
Cc1cccc(-c2nn3c(c2-c2ccnc4ccc(C(N)=O)cc24)CCC3)n1 [GALUNISERTIB]	87.7

test system: HCT-116; test: Induction of apoptosis in human HCT116 cells assessed as early apoptotic cells at 50 uM preincubated for 12 hrs followed by TNF stimulation and measured after 24 hrs by Annexin-V/PI-staining based flow cytometric analysis (reference value: 2.8%); format: functional; conditions: not given

SMILES	Activity [%]
Cc1cccc(-c2nn3c(c2-c2ccnc4ccc(C(N)=O)cc24)CCC3)n1 [GALUNISERTIB]	3.7

test system: HCT-116; test: Induction of apoptosis in human HCT116 cells assessed as late apoptotic cells at 50 uM preincubated for 12 hrs followed by TNF stimulation and measured after 24 hrs by Annexin-V/PI-staining based flow cytometric analysis (reference value: 1.4%); format: functional; conditions: not given

SMILES	Activity [%]
Cc1cccc(-c2nn3c(c2-c2ccnc4ccc(C(N)=O)cc24)CCC3)n1 [GALUNISERTIB]	2.8

test system: HCT-116; test: Induction of apoptosis in human HCT116 cells assessed as necrotic cells at 50 uM preincubated for 12 hrs followed by TNF stimulation and measured after 24 hrs by Annexin-V/PI-staining based flow cytometric analysis (reference value: 3.6%); format: functional; conditions: not given

SMILES	Activity [%]
Cc1cccc(-c2nn3c(c2-c2ccnc4ccc(C(N)=O)cc24)CCC3)n1 [GALUNISERTIB]	5.7

Source: ChEMBL document CHEMBL4613227, “Synthesis and evaluation of the HIF-1α inhibitory activity of 3(5)-substituted-4-(quinolin-4-yl)- and 4-(2-phenylpyridin-4-yl)pyrazoles as inhibitors of ALK5” (Bioorg Med Chem Lett, 2020)
